Most compounds without a hit are left out; they make up all but 4.9% or so of the library.
NF-kB expr up: compounds increasing NF-kB expression in human neuronal cells. NF-kB reporter expression; hits give high values. fold change at 12.5 µM. 190,000 tested, 1.6% active. AID 1239; in the data active = fold change above about 3.3
APP 5'UTR act: APP 5'UTR luciferase reporter activation | activation, % at 2 µM | 190,000 tested, 1% active | SH-SY5Y APP 5'UTR luciferase reporter, luminescence; zero percent = DMSO vehicle wells;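 active = activation above a set limit, based on mean plus 3 SD of controls, cut at about 140% in these data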
STAT1 act: STAT1 signaling activation. NIH 3T3 STAT1-luciferase reporter, IFN-gamma, luminescence; 100% = IFN-gamma alone, no compound. activation (% of control), % at 5.5 µM. 200,000 tested, 2.6% active;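 active = activation above the screen-wide mean activation plus 3 SD, cut at about 130% in these data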;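 also: raw ratio to IFN-gamma control signal so 100% means no change and 0% no light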
STAT3 act: STAT3 signaling activation; activation (% of control), % at 5.6 µM; AID 871; U3A cells, IL-6 STAT3-luciferase reporter, luminescence; 100% = signal with IL-6 EC80 alone; 190,000 tested, 0.91% active;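 active = activation above the screen-wide mean of compound activation plus 3 SD, cut at about 130% in these data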;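 also: 0% = background luminescence of wells with medium and substrate only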
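Test system: human U3A cells carrying STAT3-luciferase construct; control set: IL-6-only wells as 100% reference; timing: compound pre-incubation 1 h before IL-6, then 6 h stimulation at 37 °C; also added: IL-6 stimulus at 33 ng/mL final; evaluation: % activation versus median of IL-6-stimulated wells; detection: reporter luminescence signal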
STAT3 inh-1: STAT3 signaling inhibition; U3A cells, IL-6 STAT3-luciferase reporter, luminescence; host cell line lacks STAT1; inhibition, % at 5.5 µM; 190,000 tested, 0.89% active;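 active = inhibition above the mean inhibition across all screened compounds plus 3 SD, cut at about 44% in these data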;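 also: 0% = DMSO only wells and 100% = 100 µM nifuroxazide control wells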
STAT1 inh: inhibitors of IFN-gamma induced STAT1 signaling | NIH 3T3 STAT1-luciferase reporter, luminescence | inhibition, % at 5.5 µM | 200,000 tested, 0.35% active | AID 920;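 active = inhibition above a set limit, the mean inhibition across all tested compounds plus 3 SD, cut at about 34% in these data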;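 also: 0% = IFN-gamma with DMSO and 100% = IFN-gamma with 300 µM nifuroxazide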
STAT3 inh-2: confirmation of STAT3 signaling inhibitors. shares compounds with STAT3 inh-1. U3A cells, IL-6 STAT3 luciferase reporter, luminescence; cell line lacks STAT1. inhibition, % at 5.7 µM. 1,200 tested, 45% active;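 active = inhibition above the hit cutoff computed for the primary STAT3 screen, cut at about 44% in these data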;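 also: 0% = IL-6 plus DMSO and 100% = IL-6 plus nifuroxazide control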
NFkB inh 2: counter-screen for STAT3 inhibitors: NF-kappaB inhibition; shares compounds with STAT3 inh-1; HEK293T NF-kB luciferase reporter, TNF-alpha induced; inhibition, % at 5.7 µM; 1,200 tested, 36% active;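 active = inhibition above the mean of solvent-only control wells plus 3 SD, cutoff set per campaign, cut at about 13% in these data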;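 also: 0% = TNF-alpha with DMSO and 100% = TNF-alpha with MG high control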
STAT1 inh STAT3c: inhibits STAT1, counter-screen to STAT3 inhibitors. shares compounds with STAT3 inh-1. NIH 3T3 STAT1-luciferase reporter, IFN-gamma induced, luminescence. inhibition, % at 5.7 µM. 1,200 tested, 27% active;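 active = inhibition above the mean plus 3 SD of solvent-only control wells, limit set per screening run, cut at about 16% in these data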;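 also: 0% = DMSO with IFN-gamma and 100% = nifuroxazide control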
An asterisk follows results filed as active; / = no result shown.

SMILES	NF-kB expr up	APP 5'UTR act	STAT1 act	STAT3 act	STAT3 inh-1	STAT1 inh	STAT3 inh-2	NFkB inh 2	STAT1 inh STAT3c
Cn1c(=O)oc2cc(S(=O)(=O)N3CCCC(C(=O)NC4CCCc5ccccc54)C3)ccc21 (stereo unspecified)	1.4	-10	89	37	81*	12	75*	34*	-6
CC(=O)Nc1cccc(C(=O)OCC(=O)c2ccccc2Cl)c1	2.2	29	128	96	10	-30	/	/	/
Nc1[nH]c(N=NC(=O)c2ccc(Cl)cc2)c2ccccc12	1.3	17	117	106	-13	-19	/	/	/
COC(=O)c1ccccc1OCCCOc1ccc(C)cc1OC	1.5	69	110	55	59*	-11	30	-24	-97
Cc1ccc(-n2ncc3c(SCc4cccnc4)ncnc32)c(C)c1	1.4	14	80	40	75*	21	68*	4	6
CC(C)c1ccc2oc(-c3ccc(N)cc3)nc2c1	3.4*	125	87	36	78*	28	32	5	-88
NC(=O)c1ccccc1N/C=C/C(=O)c1ccc(Cl)cc1Cl	5.9*	174*	121	49	62*	-23	22	-4	-85
CN(CC(=O)Nc1ccncc1)S(=O)(=O)c1ccc(Br)cc1	0.98	-20	96	90	16	5	/	/	/
CCCNC(=O)c1ccc(-c2nc3ccccc3s2)s1	4.6*	155*	88	39	75*	13	45*	-12	-106
CCCOc1ccc(C(=O)Nc2ccc(Cl)cn2)cc1	8.6*	137*	102	56	56*	-2	22	-19	-105
COc1cc(C(=S)N2CCCC2)cc(Cl)c1OCC(=O)Nc1ccc(C)cc1C	1.3	-14	94	92	8	9	/	/	/
Cc1ccc(OCCN2CCN(c3ncnc4sc(C)c(C)c34)CC2)cc1	0.7	/	78	35	79*	24	81*	26*	25*
O=C(N/N=C/c1ccc2c(c1)OCO2)c1ccccn1	2.2	56	100	61	55*	0	13	-9	-54
N/C(=N\N=C\c1cccc(O)c1)c1nonc1N	8.7*	155*	105	49	63*	-7	27	-6	-2
COc1ccccc1OCc1ccc(C(=O)N(C)C)o1	2	5	107	94	11	-8	/	/	/
Cc1ccc(N2CC(O)(c3cccs3)[N+]3=C2CCCC3)cc1 (stereo unspecified)	0.98	4	72	119	-9	29	/	/	/
COc1cccc(NC(=O)Nc2nccc(C)n2)c1	4.1*	109	69	42	71*	33	37	3	-58
CCOC(=O)C1CCCN(c2cc(=O)n(C3CCCCC3)c(=O)[nH]2)C1 (stereo unspecified)	1.4	13	99	100	1	-1	/	/	/
O=CNC(Cc1ccccc1)C(=O)O (stereo unspecified)	0.79	14	100	101	-4	0	/	/	/
CCC(C)(C)C1CCc2c(sc(NC(=O)c3cccs3)c2C(N)=O)C1 (stereo unspecified)	1.2	20	85	93	10	16	/	/	/
NNc1ncnc2c1cnn2-c1ccccc1	0.76	-5	100	109	-10	0	/	/	/
O=C(NCCC1=CCCCC1)C(=O)c1c[nH]c2ccccc12	1.7	23	115	96	7	-17	/	/	/
CCOC(=O)CSc1nc2cc(C)cc(C)c2cc1C#N	1.9	94	120	87	16	-22	/	/	/
Cc1ccccc1NC(=O)c1cc([N+](=O)[O-])ccc1NCCN1C(=O)CCC1=O	1.1	-16	96	107	-2	3	/	/	/
Cn1cc(C(CC(=O)O)C(=O)O)c2ccccc21 (stereo unspecified)	0.93	5	89	126	-22	12	/	/	/
SMILES	NF-kB expr up	APP 5'UTR act	STAT1 act	STAT3 act	STAT3 inh-1	STAT1 inh	STAT3 inh-2	NFkB inh 2	STAT1 inh STAT3c
CCOC(=O)C1=C(N)N(c2cc(S(=O)(=O)N3CCOCC3)ccc2Cl)C(=O)C1	1.4	-3	104	103	7	-6	/	/	/
Cc1cccc(NC(=O)COC(=O)Cc2c[nH]c3ccccc23)c1C	1.1	-15	97	111	-16	3	/	/	/
CCOC(=O)c1c(NC(=O)CSc2nnc(Cc3ccccc3)o2)sc(C)c1C	0.92	8	99	99	5	0	/	/	/
COc1cc(/C=C(\C#N)c2nc3c(s2)CCCC3)ccc1O	2.7	60	120	109	-5	-22	/	/	/
Cc1ccc(NC(=O)Cc2nn(C)c(=O)c3ccccc23)cc1F	0.87	-8	80	30	85*	30	77*	25*	23*
Cc1ccc2nc(-c3ccccc3N)[nH]c2c1	1.1	198*	78	47	67*	21	12	-37	-149
Cc1ccc2nc(NC(=O)CSCC(=O)OCC(=O)c3ccc(Br)cc3)sc2c1	0.76	-6	67	33	87*	36*	67*	23*	33*
CCn1cc([N+](=O)[O-])c(C(=O)Nc2nc(-c3ccc(C)cc3)c(C)s2)n1	1.1	-2	81	56	56*	21	35	-10	6
O=C(COc1ccc(Br)cc1Br)NC1CCCC1	2.7	53	141*	61	49*	-47	53*	-2	-43
Cc1ccc(-c2nnc(N)s2)cc1	1.3	5	115	99	5	-16	/	/	/
COc1ccc(-c2nc(-c3ccc(Br)o3)no2)cc1	6.7*	106	119	65	49*	-21	8	-19	-132
CCN(CC)c1ccc(Nc2nc(N3CCOCC3)c3ccccc3n2)cc1	0.84	-20	81	61	49*	20	41	9	15
N#Cc1c(NCCN)nc(NCc2ccccc2)c2c1CCN(Cc1ccccc1)C2	/	6	91	103	-1	10	/	/	/
COc1cc(/C=N/NC(=O)Cn2nnc3ccccc32)ccc1O	1.1	13	108	106	2	-9	/	/	/

Source: PubChem
